Results published in ChEMBL document CHEMBL5331087, “Targeted AURKA degradation: Towards new therapeutic agents for neuroblastoma” (Eur J Med Chem, 2023).
pIC50: −log10 of the molar value. Calls of active or inactive are those of the source. The calls are words filed in the database; no cut-off is given here.

Columns and labels:
[1] = target: T1, Protein cereblon/Aurora kinase A (Homo sapiens) (UniProt O14965+Q96SW2); assay: PROTAC activity at AURKA/CRBN in human NGP cells assessed as AURKA degradation at 10 to 1000 nM measured for 24 hrs in presence of MK-5108 by Western blot analysis; type: cell-based; settings: dose 10-1000 nM
T1 sequence (O14965 whole entry, looked up): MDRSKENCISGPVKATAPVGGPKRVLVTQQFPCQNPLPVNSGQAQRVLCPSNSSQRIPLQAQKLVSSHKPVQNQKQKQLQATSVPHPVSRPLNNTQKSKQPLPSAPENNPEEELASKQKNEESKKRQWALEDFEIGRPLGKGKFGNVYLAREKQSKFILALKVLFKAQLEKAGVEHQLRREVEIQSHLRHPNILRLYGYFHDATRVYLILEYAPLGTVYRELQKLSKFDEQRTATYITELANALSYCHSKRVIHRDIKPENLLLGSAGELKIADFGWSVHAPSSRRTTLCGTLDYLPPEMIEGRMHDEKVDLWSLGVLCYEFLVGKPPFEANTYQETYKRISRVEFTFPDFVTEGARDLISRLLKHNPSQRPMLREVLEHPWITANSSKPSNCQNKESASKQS
T1 sequence (Q96SW2 whole entry, looked up): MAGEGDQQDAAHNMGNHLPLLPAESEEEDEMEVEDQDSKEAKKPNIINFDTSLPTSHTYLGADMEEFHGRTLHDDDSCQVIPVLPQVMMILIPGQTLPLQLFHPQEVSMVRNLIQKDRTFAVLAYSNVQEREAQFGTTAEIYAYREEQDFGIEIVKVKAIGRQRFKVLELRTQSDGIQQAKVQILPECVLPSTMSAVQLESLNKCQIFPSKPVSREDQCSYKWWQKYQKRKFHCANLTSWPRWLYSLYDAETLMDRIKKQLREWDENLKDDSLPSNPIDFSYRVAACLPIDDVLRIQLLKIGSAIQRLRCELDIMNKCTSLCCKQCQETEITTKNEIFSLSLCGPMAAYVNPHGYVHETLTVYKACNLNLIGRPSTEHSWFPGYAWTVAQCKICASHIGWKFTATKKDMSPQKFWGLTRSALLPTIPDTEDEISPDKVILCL

[2] = Growth inhibition of patient derived NB139 Neuroblastoma organoid assessed as reduction in viability […] by CellTiter Glo 3D assay; type: functional, tissue-based; settings: Homo sapiens
Method in brief: (§1)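 Patient-derived organoids were dissociated to single cells with Accutase and seeded in NB organoid medium at 5000 (000GKX), 20000 (NB059), 5000 (NB067) or 3000 (NB139) cells/well. Compound was added after 24 h over a concentration range in triplicate, with DMSO matched. Incubation was 120 h at 37 °C and 5% CO2. Viability was read by CellTiter-Glo 3D, and absolute IC50 derived (n = 1).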

[3] = target: T1, Protein cereblon/Aurora kinase A (Homo sapiens); assay: PROTAC activity at AURKA/CRBN in human NGP cells assessed as increase in H2AX phosphorylation at 10 to 1000 nM measured for 24 hrs by immunoblotting analysis; type: cell-based; settings: dose 10-1000 nM
SK-N-AS [4] = assay: Antiproliferative activity against human SK-N-AS cells assessed as reduction in cell viability incubated for 48 hrs relative to control; type: functional
Method in brief: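 Cells grown in RPMI 1640 with 10% fetal calf serum, 2 mM L-glutamine and penicillin/streptomycin at 37 °C, 5% CO2. Seeded at 4500 (IMR-32) or 2100 (SK-N-AS) cells/well in 384-well plates and left to adhere overnight. Concentration range dispensed in triplicate. Confluence tracked by IncuCyte live-cell imaging, and 48h values normalized to DMSO. Absolute IC50 taken from a four-parameter variable-slope fit (n = 4).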

[5] = target: T2, N-myc proto-oncogene protein (Homo sapiens) (UniProt P04198); assay: Induction of MYCN degradation in human NGP cells at 500 nM by Western blot analysis; type: cell-based; settings: time <= 72.0 hrs
T2 sequence (whole entry): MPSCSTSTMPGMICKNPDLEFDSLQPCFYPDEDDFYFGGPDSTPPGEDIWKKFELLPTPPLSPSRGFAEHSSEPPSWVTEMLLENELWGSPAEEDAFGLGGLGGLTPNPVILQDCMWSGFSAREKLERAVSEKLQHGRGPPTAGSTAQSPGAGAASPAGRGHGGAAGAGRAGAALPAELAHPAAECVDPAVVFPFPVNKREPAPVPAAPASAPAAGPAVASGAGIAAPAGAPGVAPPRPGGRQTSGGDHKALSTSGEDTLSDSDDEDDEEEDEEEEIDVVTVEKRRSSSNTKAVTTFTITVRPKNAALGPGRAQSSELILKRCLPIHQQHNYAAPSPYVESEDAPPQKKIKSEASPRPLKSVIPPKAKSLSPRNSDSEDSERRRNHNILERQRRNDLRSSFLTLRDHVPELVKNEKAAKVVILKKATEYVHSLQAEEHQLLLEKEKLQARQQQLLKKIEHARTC
Method in brief: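 NGP cells were treated with 500 nM compound and harvested at 0, 1, 3, 6, 24, 48 and 72 h. RIPA lysates (35 µg) were run on 10% SDS-PAGE and blotted to nitrocellulose. AURKA and MYCN were probed with vinculin as loading control and quantified by densitometry. Values are percent remaining relative to the DMSO control at each timepoint (n = 3).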

[6] = target: T1, Protein cereblon/Aurora kinase A (Homo sapiens); assay: PROTAC activity at AURKA/CRBN in human NGP cells assessed as AURKA degradation at 10 to 1000 nM measured for 24 hrs by Western blot analysis relative to control; type: cell-based; settings: dose 10-1000 nM
Method in brief: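 NGP cells were seeded at about 2×10^6 per flask, adhered for 48 h, and were then treated for 24 h with DMSO matched. Lysis was in RIPA with protease/phosphatase inhibitors. AURKA was quantified by capillary Simple Western with peak areas normalised to vinculin. Fold change is relative to DMSO (mean ± SD, n = 3).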

[7] = Growth inhibition of patient derived 000GKX Neuroblastoma organoid assessed as reduction in viability […] by CellTiter Glo 3D assay; type: functional, tissue-based, Homo sapiens; method in brief: as §1
[8] = Antiproliferative activity against human N206 cells assessed as reduction in cell viability incubated for 48 hrs relative to control; type: functional
NGP = assay: Induction of apoptosis in human NGP cells assessed as increase in caspase3/7 level at 1000 nM incubated for 24 hrs; type: functional, cell-based
Method in brief: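 NGP cells were seeded at 25,000 cells/well and allowed to adhere overnight. Compound was dispensed in triplicate with DMSO matched. At 24 h, cell-occupied area was imaged live, then a Caspase-Glo 3/7 assay was run using 50 µL reagent per well. Signal is expressed per cell-occupied area.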

SK-N-AS [9] = assay: Antiproliferative activity against human SK-N-AS cells assessed as reduction in cell viability incubated for 48 hrs; type: functional, cell-based; settings: Homo sapiens, SK-N-AS, 48 h; read-out: IC50
Method in brief: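 Cells were grown in RPMI 1640 with 10% FCS and 2 mM L-glutamine. Seeding was 4500 cells/well for NGP, IMR-32 and N206, and 2100 cells/well for SK-N-AS, with adherence overnight. Compound was dispensed over a concentration range in triplicate. Confluence was imaged live for 48 h and normalised to the DMSO control. Absolute IC50 came from a four-parameter variable-slope fit (n = 4).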

[10] = target: T1, Protein cereblon/Aurora kinase A (Homo sapiens); assay: PROTAC activity at AURKA/CRBN in human NGP cells assessed as increase in pRPA32 level at 10 to 1000 nM measured for 24 hrs by immunoblotting analysis; type: cell-based; settings: dose 10-1000 nM
[11] = Growth inhibition of patient derived NB059 Neuroblastoma organoid assessed as reduction in viability incubated for […] by CellTiter Glo 3D assay relative to control; type: functional; settings: Homo sapiens

SMILES: O=C1CCC(N2C(=O)c3cccc(OCCOCCOCCOCCNC(=O)[C@]4(Cc5cccc(Nc6nccs6)n5)CC[C@@H](Oc5cccc(Cl)c5F)CC4)c3C2=O)C(=O)N1 (some centres not stated)
- Activity [1]: inactive
- pIC50 [2]: 6.88
- Activity [3]: Active
- Emax (SK-N-AS [4]): 45%
- Activity [5]: Dose-Dependent Effect
- Emax [6]: 85%
- IC50 [7]: Not Active
- Emax [8]: 53.5%
- Activity (NGP): Active
- pIC50 (SK-N-AS [9]): 5.17
- Activity [10]: Active
- Emax [11]: 80.2%
